Activity calls are given as the source filed them. No cut-off for these calls is given here.
Experiments:
[1] = target: T1, 3-hydroxy-3-methylglutaryl-coenzyme A reductase (Homo sapiens, UniProt P04035); test: (§1) Induction of degradation of Flag-tagged human HMGCR-dCat-ELuc membrane domain (1 to 499 residues) expressed in HEK293 cells assessed as reduction in HMGCR-dCat-Eluc protein level after 4 hrs by luciferase reporter assay; assay type: cell-based
T1 sequence (P04035 whole entry): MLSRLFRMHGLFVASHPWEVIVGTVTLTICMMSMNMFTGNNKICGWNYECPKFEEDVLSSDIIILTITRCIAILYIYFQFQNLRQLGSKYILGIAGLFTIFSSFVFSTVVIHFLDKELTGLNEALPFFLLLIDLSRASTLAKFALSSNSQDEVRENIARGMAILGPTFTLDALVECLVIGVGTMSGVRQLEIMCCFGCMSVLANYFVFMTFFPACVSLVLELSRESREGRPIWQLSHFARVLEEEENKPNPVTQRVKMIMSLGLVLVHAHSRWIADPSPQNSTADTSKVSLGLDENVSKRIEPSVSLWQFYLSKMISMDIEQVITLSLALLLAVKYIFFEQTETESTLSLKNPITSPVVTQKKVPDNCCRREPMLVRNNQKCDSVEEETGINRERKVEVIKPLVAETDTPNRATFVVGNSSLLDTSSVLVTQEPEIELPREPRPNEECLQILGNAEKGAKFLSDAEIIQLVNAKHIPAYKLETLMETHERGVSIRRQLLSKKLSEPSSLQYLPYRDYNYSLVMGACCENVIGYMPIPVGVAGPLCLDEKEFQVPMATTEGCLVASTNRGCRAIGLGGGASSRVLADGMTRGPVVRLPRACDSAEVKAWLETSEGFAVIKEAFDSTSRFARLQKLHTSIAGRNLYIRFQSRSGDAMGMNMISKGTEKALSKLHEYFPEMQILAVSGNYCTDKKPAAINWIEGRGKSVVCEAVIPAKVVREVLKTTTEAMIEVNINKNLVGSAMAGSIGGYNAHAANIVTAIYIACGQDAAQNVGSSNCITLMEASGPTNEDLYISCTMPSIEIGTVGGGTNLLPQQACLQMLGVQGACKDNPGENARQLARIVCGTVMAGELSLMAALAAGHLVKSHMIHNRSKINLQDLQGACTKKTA
In short: (§2)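 HEK293 cells stably expressing HMGCR-dCat-ELuc (FLAG-tagged membrane domain, residues 1-499, emerald luciferase) in DMEM/10% FBS. Compound treatment 4 h, then remaining fusion quantified by luciferase luminescence. Normalized to 0.1% DMSO vehicle as % of control. EC50 given as mean ± SD of more than three independent dose-response experiments.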

HEK293 [2] = test: Cytotoxicity against human HEK293 cells assessed as cell viability at 0.01 to 10 uM incubated for 4 hrs by CytoRed viability assay; assay type: cell-based; conditions: hek293, 4 h, dose 0.01-10 µM
In short: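 CytoRed esterase-based viability read in the same wells as the 4 h HMGCR-dCat-ELuc stable HEK293 degradation assay, just before luciferase measurement.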

[3] = target: T2, 3-hydroxy-3-methylglutaryl-coenzyme A reductase (Homo sapiens) (UniProt P04035); test: Induction of degradation of Flag-tagged human HMGCR-dCat-ELuc membrane domain (1 to 499 residues) expressed in HEK293 cells assessed as reduction in HMGCR-dCat-Eluc protein level at 10 uM after 4 hrs by luciferase reporter assay; assay type: cell-based; in short: as §2
T2 sequence (whole entry): T1 sequence (P04035 whole entry)

HEK293 [4] = test: Cytotoxicity against human HEK293 cells assessed as reduction in cell viability at 10 uM incubated for 4 hrs by CytoRed viability assay; assay type: cell-based; conditions: hek293, 4 h
In short: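 HEK293 cells stably expressing HMGCR-dCat-ELuc (HMGCR residues 1-499 with FLAG tag and emerald luciferase) are grown in DMEM with 10% FBS and penicillin-streptomycin at 5% CO2. Cells are dosed for 4 h. CytoRed, which reads cellular esterase activity, is measured in the same wells just before the luciferase read. The vehicle is 0.1% DMSO.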

[5] = target: T2, 3-hydroxy-3-methylglutaryl-coenzyme A reductase (Homo sapiens); test: as §1; assay type: cell-based; in short: as §2
[6] = target: T2, 3-hydroxy-3-methylglutaryl-coenzyme A reductase (Homo sapiens); test: (§3) Binding affinity to Flag-tagged human HMGCR-dCat-ELuc membrane domain (1 to 499 residues) transfected in HEK293 cell membrane co-transfected with p-CMV-Insig1-myc-FLAG at 20 uM preincubated for 30 mins followed by irradiation with UV light for 3 mins by immunoprecipitation analysis; assay type: cell membranes
[7] = target: T2, 3-hydroxy-3-methylglutaryl-coenzyme A reductase (Homo sapiens); test: as §3, with “3 mins in presence of 50 to 200 uM SRP3042 by immunoprecipitation” for “3 mins by immunoprecipitation”; assay type: cell membranes
[8] = target: T3, Insulin-induced gene 1 protein (Homo sapiens) (UniProt O15503); test: Binding affinity to FLAG/myc-tagged Insig1 transfected in HEK293 cell membrane co-transfected with Flag-tagged human HMGCR-dCat-Eluc membrane domain (1 to 499 residues) at 20 uM preincubated for 30 mins followed by irradiation with UV light for 3 mins by immunoprecipitation analysis; assay type: cell membranes
T3 sequence (whole entry): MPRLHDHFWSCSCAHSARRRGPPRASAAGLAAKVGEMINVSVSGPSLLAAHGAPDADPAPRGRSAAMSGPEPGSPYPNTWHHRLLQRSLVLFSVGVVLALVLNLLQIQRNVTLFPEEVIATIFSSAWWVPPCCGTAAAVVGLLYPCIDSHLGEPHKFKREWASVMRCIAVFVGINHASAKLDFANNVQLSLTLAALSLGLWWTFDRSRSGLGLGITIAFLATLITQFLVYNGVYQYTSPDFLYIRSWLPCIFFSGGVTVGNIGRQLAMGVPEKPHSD

Compound | EC50 ([1]; read-out: EC50) | Activity (HEK293 [2]) | further results
CC(C)OP(=O)(O)C(Cc1cc(C(C)(C)C)nc(C(C)(C)C)c1)P(=O)(OC(C)C)OC(C)C (stereo not drawn) |  | Non-Toxic | EC50 ([1]; hek293): Not Active; Activity [3]: inactive
CCOP(=O)(OCC)C(=Cc1cc(C(C)(C)C)c(O)c(C(C)(C)C)c1)P(=O)(OCC)OCC | 1100 nM |  | Activity (HEK293 [4]): Toxic
CC(C)OP(=O)(OC(C)C)C(=Cc1cc(C(C)(C)C)c(O)c(C(C)(C)C)c1)P(=O)(OC(C)C)OC(C)C | 1340 nM |  | Activity (HEK293 [4]): Toxic
CCOP(=O)(OCC)C(=Cc1ccc(O)cc1)P(=O)(OCC)OCC |  | Non-Toxic | EC50 ([1]; hek293): Not Active; Activity [3]: inactive
C#CCCOP(=O)(OC(C)C)C(Cc1cc(C(C)(C)C)nc(C(C)(C)C)c1)P(=O)(OC(C)C)OC(C)C (stereo not drawn) | 795 nM | Non-Toxic | 
C#Cc1cc(CC(P(=O)(OC(C)C)OC(C)C)P(=O)(OC(C)C)OC(C)C)cc(N=[N+]=[N-])c1 |  | Non-Toxic | EC50 ([1]; hek293): Not Active; Activity [3]: inactive
CCOP(=O)(OCC)C(=Cc1ccc(O)c(C(C)(C)C)c1)P(=O)(OCC)OCC |  | Non-Toxic | EC50 ([1]; hek293): Not Active; Activity [3]: inactive
C#CCCC1(CCOP(=O)(OC(C)C)C(Cc2cc(C(C)(C)C)nc(C(C)(C)C)c2)P(=O)(OC(C)C)OC(C)C)N=N1 (stereo not drawn) | 417 nM | Non-Toxic | Activity [5]: Dose-dependent effect; Activity [6]: Active; Activity [7]: inactive; Activity [8]: inactive
CCOP(=O)(OCC)C(Cc1cc(C(C)(C)C)c(O)c(C(C)(C)C)c1)P(=O)(OCC)OCC | 2770 nM | Non-Toxic | 
CCOP(=O)(OCC)C(=Cc1cc(C(C)(C)C)cc(C(C)(C)C)c1)P(=O)(OCC)OCC | 1160 nM | Non-Toxic | 

More lines, main results first:

EC50 ([1]; read-out: EC50) | Compound | Activity (HEK293 [2]) | further results
1660 nM | CC(C)OP(=O)(OC(C)C)C(Cc1cc(N=[N+]=[N-])cc(C(C)(C)C)c1)P(=O)(OC(C)C)OC(C)C | Non-Toxic | 
3540 nM | C#Cc1cc(CC(P(=O)(OC(C)C)OC(C)C)P(=O)(OC(C)C)OC(C)C)cc(C(C)(C)C)c1 | Non-Toxic | 
876 nM | CC(C)OP(=O)(OC(C)C)C(Cc1cc(C(C)(C)C)c(O)c(C(C)(C)C)c1)P(=O)(OC(C)C)OC(C)C [APOMINE] | Non-Toxic | 
317 nM | CC(C)OP(=O)(OC(C)C)C(Cc1cc(C(C)(C)C)cc(C(C)(C)C)c1)P(=O)(OC(C)C)OC(C)C | Non-Toxic | 
153 nM | CC(C)OP(=O)(OC(C)C)C(Cc1cc(C(C)(C)C)nc(C(C)(C)C)c1)P(=O)(OC(C)C)OC(C)C | Non-Toxic | Activity [5]: Dose-dependent effect
633 nM | C#CCOP(=O)(OC(C)C)C(Cc1cc(C(C)(C)C)nc(C(C)(C)C)c1)P(=O)(OC(C)C)OC(C)C (stereo not drawn) | Non-Toxic | 
1460 nM | CC(C)OP(=O)(OC(C)C)C(Cc1cc(I)cc(C(C)(C)C)c1)P(=O)(OC(C)C)OC(C)C | Non-Toxic | 
